What was measured:
[1] = melting temperature; fluorescence melt of hairpins on a sequencing array, two-state fit, raised by 9.35 °C to match UV melts; details: sodium 0.088 M
Summary of the method: (§1)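 Cy3 signals were normalised both to pre-quench Cy3 and to control constructs. They came from library hairpins carrying annealed Cy3 and quencher oligos on a sequenced MiSeq flow cell, imaged in 50 mM Na-HEPES pH 8.0, 25 mM NaCl, in 2.5 °C steps up to 60 °C. Bootstrapped two-state fits gave melting temperature and folding enthalpy, and four replicates were combined by inverse variance. Fitted temperatures were then raised by 9.35 °C to match UV melts.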

[2] = folding enthalpy; higher = less favourable; fluorescence melt of hairpins on a sequencing array, two-state fit; details: sodium 0.088 M
Summary of the method: as §1

| Sequence | Tm [1] [°C] | folding enthalpy [2] [kcal/mol] |
| --- | --- | --- |
| GCGTAGCGAAAGCCAAGC ((.(.((....)).).)) | 39.9 | -8.12 |
| GAGGACCCGAAAGGGCTC (((..(((....)))))) | 33.9 | -12 |
| GTACTCGAAAGAGGATAC ((((((....)))..))) | 28.5 | -13.2 |
| GCGTCGACGAAAGTCCGC (((..(((....)))))) | 49.7 | -22.2 |
| GTTTGTGGAAACACGAAC (((.(((....))).))) | 49 | -36 |
| GCCAGTACGAAAGTAGGC (((..(((....)))))) | 43.4 | -23.8 |
| GAATACACGAAAGTGTTC (((..(((....)))))) | 27.3 | -13.4 |
| GACTCAGAAATGAGTC ((((((....)))))) | 54.5 | -35.9 |
| GATCACTAGGTGATC ((((((...)))))) | 55.2 | -40.9 |
| GCTAGGCGAAAGCCCCGC ((..(((....)))..)) | 32.6 | -7.78 |
| GTTCGCGAAAGCGCTAAC ((((((....)))..))) | 25.1 | -9.92 |
| GATAAACCGAAAGGTATC (((..(((....)))))) | 30 | -13.9 |
| GTATACCGAAAGGTCTAC (((.(((....))).))) | 40.7 | -22.4 |
| GACGGCGAAAGCCGGTC ((((((....))).))) | 64 | -11.6 |
| GTCTCTCGAAAGAGCGAC (((.(((....))).))) | 46.3 | -25.6 |
| GTTCAAGGAAACTTGGAC ((.((((....)))).)) | 43.7 | -20.7 |
| GCGACACCTCGC ((((....)))) | 51.3 | -29.5 |
| GCGGGGCGAAAGCCATGC ((..(((....)))..)) | 62.4 | -27.7 |
| GCAGGGCGAAAGCGATGC (((..((....))..))) | 57 | -26.1 |

| Sequence | Tm [1] [°C] | folding enthalpy [2] [kcal/mol] |
| --- | --- | --- |
| GGGGAGACGAAAGTCCCC (((..(((....)))))) | 58.1 | -29.6 |
| CGTAGGAAACTACG (((((....))))) | 48.2 | -21 |
| GAGGTCCGAAAGGAGCTC (((.(((....))).))) | 69.3 | -35.5 |
| GATCTTATCAAAGATC ((((((....)))))) | 44.2 | -33.1 |
| GCAAGCCGAAAGGCCTGC (((.(((....))).))) | 54 | -23.3 |
| GTCCACGAAAGTGTGGAC ((((((....)))..))) | 55.8 | -27.1 |
| GGACGGGGAAACCCGCCC ((.((((....)))).)) | 58.7 | -34.1 |
| GGTAACGAAAGTTCACC ((((((....))).))) | 38.3 | -21.2 |
| GTATATGGAAACATGTAC (((.(((....))).))) | 37.2 | -29.6 |
| GCTTGGGGAAACCCAGGC ((.((((....)))).)) | 52.4 | -36.8 |
| GTTGGGGGAAACTCCAGC (.(((.(....).))).) | 35.8 | -23.5 |
| GTGGGTGGAAACGTCCAC ((((..(....)..)))) | 46 | -18.8 |
| GCTAGCGAAAGCTGTAGC ((((((....)))..))) | 43.1 | -21.3 |
| GATCCATCGTGGATC ((((((...)))))) | 50.8 | -36.9 |
| GCTTGGCCGAAAGGCAGC (((..(((....)))))) | 46.9 | -14.4 |
| GATCCCAGACGGGATC ((((((....)))))) | 58.6 | -37.1 |
| GATCGGGAATCCGATC ((((((....)))))) | 64.8 | -38.6 |
| GGCATCGAAAGATGCGCC ((((((....)))..))) | 57.3 | -8.72 |
| GGGGCCGAAAGGCAACCC ((((((....)))..))) | 57.3 | -15 |
